Experimental data taken from ChEMBL document CHEMBL5370658, “Development of First-in-Class Dual Sirt2/HDAC6 Inhibitors as Molecular Tools for Dual Inhibition of Tubulin Deacetylation” (J Med Chem, 2023).
Calls of active or inactive are those of the source. No cut-off for these calls is given here.

Legend:
[1] = biological target: T1, Histone deacetylase 7 (Homo sapiens) (UniProt Q8WUI4); assay: Inhibition of HDAC7 (unknown origin) using Abz-SRGGK(STFA)FRR-NH2 as substrate at 6 to 20000 nM preincubated for 5 mins followed by substrate addition and measured every 30 secs for 30 mins by continuous fluorescence based assay; settings: dose 6-20000 nM, time 35.0 min
T1 sequence (whole entry): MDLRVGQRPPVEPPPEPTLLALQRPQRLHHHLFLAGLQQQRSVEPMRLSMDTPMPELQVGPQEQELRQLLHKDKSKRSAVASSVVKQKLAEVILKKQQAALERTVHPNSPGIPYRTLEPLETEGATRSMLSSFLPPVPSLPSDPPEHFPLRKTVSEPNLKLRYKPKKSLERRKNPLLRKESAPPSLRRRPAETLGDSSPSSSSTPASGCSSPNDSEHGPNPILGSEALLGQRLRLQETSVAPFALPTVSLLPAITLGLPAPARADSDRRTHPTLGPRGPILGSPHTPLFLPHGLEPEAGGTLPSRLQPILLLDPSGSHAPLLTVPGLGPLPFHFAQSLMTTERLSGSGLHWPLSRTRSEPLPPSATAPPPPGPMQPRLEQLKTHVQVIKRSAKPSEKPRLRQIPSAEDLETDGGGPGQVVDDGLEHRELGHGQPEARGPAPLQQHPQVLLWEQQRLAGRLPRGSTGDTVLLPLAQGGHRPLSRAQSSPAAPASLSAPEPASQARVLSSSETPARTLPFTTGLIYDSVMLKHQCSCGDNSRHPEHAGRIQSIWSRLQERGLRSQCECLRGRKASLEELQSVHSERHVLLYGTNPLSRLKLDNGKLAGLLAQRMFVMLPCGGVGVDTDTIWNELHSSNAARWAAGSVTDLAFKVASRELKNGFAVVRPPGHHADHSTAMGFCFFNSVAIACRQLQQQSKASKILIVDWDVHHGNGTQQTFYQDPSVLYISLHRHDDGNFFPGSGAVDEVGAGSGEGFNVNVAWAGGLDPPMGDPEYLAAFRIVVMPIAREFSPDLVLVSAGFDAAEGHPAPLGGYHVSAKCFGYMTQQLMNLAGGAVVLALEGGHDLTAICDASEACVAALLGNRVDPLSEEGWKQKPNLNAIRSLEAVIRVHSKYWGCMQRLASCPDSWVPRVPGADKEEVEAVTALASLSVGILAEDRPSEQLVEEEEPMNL
Procedure, shortened: (§1)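 Continuous fluorescence assay in 20 mM HEPES pH 7.4, 140 mM NaCl, 10 mM KCl, 1 mM TCEP, 0.2 mg/mL BSA, 3% DMSO final. Enzyme (HDAC4 5 nM, HDAC5 10 nM, HDAC7 5 nM, HDAC9 20 nM) preincubated with inhibitor at room temperature. HDAC10 (5 nM) instead in 20 mM HEPES pH 7.4, 0.5 mg/mL BSA. Initial slope used as activity.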

[2] = biological target: NAD-dependent protein deacylase sirtuin-6 (Homo sapiens) (UniProt Q8N6T7); assay: Inhibition of Sirt6 (unknown origin) using Ac-EALPKK(Myr)Y(NO2)GG-NH2 as substrate at 20 to 500 uM preincubated for 5 mins followed by enzyme addition and measured after 1 hr by RP-HPLC analysis; settings: dose 20-500 µM, time 65.0 min
Sequence of NAD-dependent protein deacylase sirtuin-6 (Homo sapiens) (Q8N6T7 whole entry): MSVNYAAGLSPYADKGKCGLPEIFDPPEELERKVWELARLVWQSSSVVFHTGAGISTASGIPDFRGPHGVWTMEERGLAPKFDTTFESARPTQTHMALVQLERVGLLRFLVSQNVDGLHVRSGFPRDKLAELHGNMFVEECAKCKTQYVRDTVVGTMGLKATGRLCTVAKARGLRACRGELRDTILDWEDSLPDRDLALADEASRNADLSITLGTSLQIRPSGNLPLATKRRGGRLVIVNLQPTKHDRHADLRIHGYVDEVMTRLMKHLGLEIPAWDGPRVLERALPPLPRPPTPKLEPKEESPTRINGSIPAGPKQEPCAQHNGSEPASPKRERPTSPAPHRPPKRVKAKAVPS
Procedure, shortened: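 Discontinuous HPLC assay, 120 µL in 20 mM Tris pH 7.8, 150 mM NaCl, 5 mM MgCl2, 0.2 mg/mL BSA, 5% DMSO. Inhibitor preincubated at 37 °C with NAD+ (1 mM) and substrate (Sirt5 5 µM; Sirt6 20 µM). Started with enzyme (Sirt5 100 nM; Sirt6 500 nM). Quenched with TFA/ACN. Sirt5 read by A220, Sirt6 by A360 (nitrotyrosine). Performed once in duplicates; IC50 by nonlinear regression.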

[3] = test system: PC-3M-luc; settings: Homo sapiens, dose 20.0 µM, time 5.0 hrs
[4] = biological target: Histone deacetylase 5 (Homo sapiens) (UniProt Q9UQL6); assay: Inhibition of HDAC5 (unknown origin) using Abz-SRGGK(STFA)FRR-NH2 as substrate at 6 to 20000 nM preincubated for 5 mins followed by substrate addition and measured every 30 secs for 30 mins by continuous fluorescence based assay; settings: dose 6-20000 nM, time 35.0 min; procedure, shortened: as §1
Sequence of Histone deacetylase 5 (Homo sapiens) (Q9UQL6 whole entry): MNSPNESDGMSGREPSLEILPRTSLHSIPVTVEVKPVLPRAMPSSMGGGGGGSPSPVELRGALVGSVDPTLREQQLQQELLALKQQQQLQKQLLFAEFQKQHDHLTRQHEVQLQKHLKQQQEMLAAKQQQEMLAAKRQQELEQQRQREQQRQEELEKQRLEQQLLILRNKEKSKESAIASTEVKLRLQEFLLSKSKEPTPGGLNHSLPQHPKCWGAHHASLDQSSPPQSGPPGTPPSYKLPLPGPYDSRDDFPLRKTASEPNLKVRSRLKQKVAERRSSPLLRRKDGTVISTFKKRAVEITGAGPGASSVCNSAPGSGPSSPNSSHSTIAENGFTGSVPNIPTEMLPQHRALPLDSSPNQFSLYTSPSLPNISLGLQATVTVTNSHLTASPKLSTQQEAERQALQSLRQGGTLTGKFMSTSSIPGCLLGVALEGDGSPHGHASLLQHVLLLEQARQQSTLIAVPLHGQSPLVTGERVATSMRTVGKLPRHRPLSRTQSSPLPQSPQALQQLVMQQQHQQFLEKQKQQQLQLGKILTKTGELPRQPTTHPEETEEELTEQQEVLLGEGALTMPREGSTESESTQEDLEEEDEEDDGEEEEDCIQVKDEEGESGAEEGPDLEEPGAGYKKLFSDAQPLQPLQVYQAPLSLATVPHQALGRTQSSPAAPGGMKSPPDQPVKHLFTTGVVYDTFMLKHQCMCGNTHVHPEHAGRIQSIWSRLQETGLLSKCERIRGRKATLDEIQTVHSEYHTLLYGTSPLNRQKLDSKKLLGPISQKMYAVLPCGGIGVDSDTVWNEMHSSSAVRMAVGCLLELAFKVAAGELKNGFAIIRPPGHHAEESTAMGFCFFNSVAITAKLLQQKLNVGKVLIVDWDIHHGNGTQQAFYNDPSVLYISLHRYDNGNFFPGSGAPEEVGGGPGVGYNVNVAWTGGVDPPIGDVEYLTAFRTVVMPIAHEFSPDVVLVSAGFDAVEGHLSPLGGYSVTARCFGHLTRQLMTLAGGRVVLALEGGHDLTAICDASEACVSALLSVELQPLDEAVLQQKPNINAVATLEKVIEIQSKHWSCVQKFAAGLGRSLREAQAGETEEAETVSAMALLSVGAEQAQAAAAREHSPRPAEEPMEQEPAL

[5] = test system: W1 Ovarian cancer cell; assay: Cytotoxicity against human W1 Ovarian cancer cells assessed as reduction in cell viability incubated for 72 hrs by MTT assay; type: functional, cell-based
Procedure, shortened: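 Cell viability EC50 from at least two independent experiments, each run in triplicate. Results are compared by t-test.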

[6] = biological target: T2, Polyamine deacetylase HDAC10 (Homo sapiens) (UniProt Q969S8); assay: Inhibition of HDAC10 (unknown origin) using Abz-SRGGK(STFA)FRR-NH2 as substrate at 6 to 20000 nM preincubated for 5 mins followed by substrate addition and measured every 30 secs for 30 mins by continuous fluorescence based assay; settings: dose 6-20000 nM, time 35.0 min; procedure, shortened: as §1
T2 sequence (whole entry): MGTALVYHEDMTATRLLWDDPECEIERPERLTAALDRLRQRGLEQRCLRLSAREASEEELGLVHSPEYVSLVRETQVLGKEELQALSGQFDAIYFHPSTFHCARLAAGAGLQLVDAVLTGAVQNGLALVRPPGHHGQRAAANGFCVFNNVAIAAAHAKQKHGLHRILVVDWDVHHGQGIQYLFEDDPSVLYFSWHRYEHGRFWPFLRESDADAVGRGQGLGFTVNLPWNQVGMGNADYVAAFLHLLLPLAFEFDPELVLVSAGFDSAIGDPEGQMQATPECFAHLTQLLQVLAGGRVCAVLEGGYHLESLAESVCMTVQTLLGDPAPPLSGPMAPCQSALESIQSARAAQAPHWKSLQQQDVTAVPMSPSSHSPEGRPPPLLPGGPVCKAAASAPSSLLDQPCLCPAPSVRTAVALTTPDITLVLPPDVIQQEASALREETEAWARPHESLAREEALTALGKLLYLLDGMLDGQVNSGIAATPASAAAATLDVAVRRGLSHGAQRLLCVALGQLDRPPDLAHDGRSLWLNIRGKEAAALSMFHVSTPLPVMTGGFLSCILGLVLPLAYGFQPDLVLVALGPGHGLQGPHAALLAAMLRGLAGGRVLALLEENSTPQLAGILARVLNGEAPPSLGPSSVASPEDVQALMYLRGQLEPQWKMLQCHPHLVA

inhibition [1]: inactive
inhibition [2]: inactive
inhibition [4]: inactive
inhibition [6]: inactive
SMILES: CCCCN(Cc1ccc(C(=O)NO)cc1)C(=O)CCCCn1cc(COc2cccc(Cc3cnc(NC(=O)CSc4nc(C)cc(C)n4)s3)c2)nn1
inhibition [3]: Active
Activity [5]: Active
